Source: ChEMBL document CHEMBL5705905, “Pharmacological targeting of kinases MST1 and MST2 augments tissue repair and regeneration” (Sci Transl Med, 2016)
Calls of active or inactive are those of the source. The calls are words filed in the database; no cut-off is given here.

Assays:
[1] = molecular target: Homeodomain-interacting protein kinase 2 (Homo sapiens) (UniProt Q9H2X6); assay: Inhibition of HIPK2 (unknown origin) assessed as remaining activity at 1 uM by Kinome scan method relative to control
[2] = molecular target: Tyrosine-protein kinase SYK (Homo sapiens) (UniProt P43405); assay: Inhibition of SYK (unknown origin) assessed as remaining activity at 1 uM by Kinome scan method relative to control
[3] = molecular target: Calcium/calmodulin-dependent protein kinase type 1G (Homo sapiens) (UniProt Q96NX5); assay: Inhibition of CAMK1G (unknown origin) assessed as remaining activity at 1 uM by Kinome scan method relative to control
Outline: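 Active-site-dependent competition-binding profiling (KINOMEscan) at 1 μM against a 468-kinase panel; compound supplied from a 10 mM DMSO stock. Read-out is ctrl% = (test signal − positive control signal)/(negative control signal − positive control signal) × 100. DMSO is the negative control (100%) and a control compound the positive control (0%). Lower ctrl% means tighter binding.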

[4] = test system: Epidermal growth factor receptor (Homo sapiens), P00533 [UNDEFINED MUTATION]; assay: Inhibition of EGFR L747-T751del/Sins mutant (unknown origin) assessed as remaining activity at 1 uM by Kinome scan method relative to control
[5] = molecular target: Serine/threonine-protein kinase PLK3 (Homo sapiens) (UniProt Q9H4B4); assay: Inhibition of PLK3 (unknown origin) assessed as remaining activity at 1 uM by Kinome scan method relative to control
[6] = test system: Phosphatidylinositol 4,5-bisphosphate 3-kinase catalytic subunit alpha isoform (Homo sapiens), P42336 [E545K]; assay: Inhibition of PIK3CA E545K mutant (unknown origin) assessed as remaining activity at 1 uM by Kinome scan method relative to control
[7] = molecular target: Serine/threonine-protein kinase pim-3 (Homo sapiens) (UniProt Q86V86); assay: Inhibition of PIM3 (unknown origin) assessed as remaining activity at 1 uM by Kinome scan method relative to control
[8] = molecular target: Serine/threonine-protein kinase SIK1 (Homo sapiens) (UniProt P57059); assay: Inhibition of SIK (unknown origin) assessed as remaining activity at 1 uM by Kinome scan method relative to control
[9] = molecular target: Tyrosine-protein kinase BTK (Homo sapiens) (UniProt Q06187); assay: Inhibition of BTK (unknown origin) assessed as remaining activity at 1 uM by Kinome scan method relative to control
Outline: (§1)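 Active-site-dependent competition-binding (KINOMEscan) panel of 468 kinases, test compound at 1 μM (from a 10 mM DMSO stock). Read-out is ctrl% = (test signal − positive control signal)/(negative control signal − positive control signal) × 100. DMSO is the negative control (100%) and a control compound is the positive control (0%). Lower ctrl% means tighter binding.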

[10] = test system: Mast/stem cell growth factor receptor Kit (Homo sapiens), P10721 [A829P]; assay: Inhibition of KIT A829P mutant (unknown origin) assessed as remaining activity at 1 uM by Kinome scan method relative to control
[11] = molecular target: Dual specificity mitogen-activated protein kinase kinase 2 (Homo sapiens) (UniProt P36507); assay: Inhibition of MEK2 (unknown origin) assessed as remaining activity at 1 uM by Kinome scan method relative to control
[12] = molecular target: Ephrin type-B receptor 3 (Homo sapiens) (UniProt P54753); assay: Inhibition of EPHB3 (unknown origin) assessed as remaining activity at 1 uM by Kinome scan method relative to control
[13] = molecular target: Bone morphogenetic protein receptor type-1A (Homo sapiens) (UniProt P36894); assay: Inhibition of BMPR1A (unknown origin) assessed as remaining activity at 1 uM by Kinome scan method relative to control; outline: as §1
[14] = Apparent volume of distribution in male Sprague-Dawley rat at 5 mg/kg, iv measured for 24 hrs by LC-MS/MS analysis; assay type: ADME, organism-based; conditions: in vivo, read-out: Vz
Outline: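 Sprague-Dawley rats, single intravenous or oral dose. Parameters (half-life, AUC, bioavailability) reported in a supplementary table.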

HepG2 = assay: Inhibition of Flag-tagged MST1 Y101F/D109A mutant (unknown origin) in human HepG2 cells assessed as MOB1 phosphorylation level at 3 uM by immunoblot analysis; assay type: cell-based
[15] = molecular target: Serine/threonine-protein kinase Sgk2 (Homo sapiens) (UniProt Q9HBY8); assay: Inhibition of SGK2 (unknown origin) assessed as remaining activity at 1 uM by Kinome scan method relative to control
Mus musculus [16] = assay: Protection against duct ligation-induced mouse assessed as low level in collagen deposition at 1 mg/kg, ip administration daily for 10 days by Sirius Red staining; assay type: functional, organism-based; conditions: Liver, time 10.0 day
[17] = molecular target: Mitogen-activated protein kinase kinase kinase 5 (Homo sapiens) (UniProt Q99683); assay: Inhibition of ASK1 (unknown origin) assessed as remaining activity at 1 uM by Kinome scan method relative to control; outline: as §1
[18] = molecular target: Receptor tyrosine-protein kinase erbB-2 (Homo sapiens) (UniProt P04626); assay: Inhibition of ERBB2 (unknown origin) assessed as remaining activity at 1 uM by Kinome scan method relative to control
[19] = molecular target: Serine/threonine-protein kinase Nek7 (Homo sapiens) (UniProt Q8TDX7); assay: Inhibition of NEK7 (unknown origin) assessed as remaining activity at 1 uM by Kinome scan method relative to control
[20] = molecular target: Macrophage-stimulating protein receptor (Homo sapiens) (UniProt Q04912); assay: Inhibition of MST1R (unknown origin) assessed as remaining activity at 1 uM by Kinome scan method relative to control
[21] = molecular target: Hormonally up-regulated neu tumor-associated kinase (Homo sapiens) (UniProt P57058); assay: Inhibition of HUNK (unknown origin) assessed as remaining activity at 1 uM by Kinome scan method relative to control
[22] = molecular target: Serine/threonine-protein kinase PAK 2 (Homo sapiens) (UniProt Q13177); assay: Inhibition of PAK2 (unknown origin) assessed as remaining activity at 1 uM by Kinome scan method relative to control
[23] = molecular target: Serine/threonine-protein kinase haspin (Homo sapiens) (UniProt Q8TF76); assay: Inhibition of HASPIN (unknown origin) assessed as remaining activity at 1 uM by Kinome scan method relative to control
[24] = molecular target: MAP kinase-interacting serine/threonine-protein kinase 1 (Homo sapiens) (UniProt Q9BUB5); assay: Inhibition of MKNK1 (unknown origin) assessed as remaining activity at 1 uM by Kinome scan method relative to control
[25] = molecular target: Tyrosine-protein kinase JAK3 (Homo sapiens) (UniProt P52333); assay: Inhibition of JAK3 JH1 domain (unknown origin) assessed as remaining activity at 1 uM by Kinome scan method relative to control
[26] = Inhibition of recombinant His-tagged full-length MST1 Y101F mutant (unknown origin) expressing in Escherichia coli assessed as MOB1 phosphorylation level incubated for 15 min by immunoblot analysis; parameters: species or system Homo sapiens
[27] = molecular target: TGF-beta receptor type-2 (Homo sapiens) (UniProt P37173); assay: Inhibition of TGFBR2 (unknown origin) assessed as remaining activity at 1 uM by Kinome scan method relative to control
Mus musculus [28] = assay: Protection against duct ligation-induced mouse assessed as low dead cells at 1 mg/kg, ip administration daily for 10 days by TUNEL staining; assay type: functional, organism-based; conditions: Liver, time 10.0 day

Sequence of Mitogen-activated protein kinase kinase kinase 5 (Homo sapiens) (Q99683 whole entry): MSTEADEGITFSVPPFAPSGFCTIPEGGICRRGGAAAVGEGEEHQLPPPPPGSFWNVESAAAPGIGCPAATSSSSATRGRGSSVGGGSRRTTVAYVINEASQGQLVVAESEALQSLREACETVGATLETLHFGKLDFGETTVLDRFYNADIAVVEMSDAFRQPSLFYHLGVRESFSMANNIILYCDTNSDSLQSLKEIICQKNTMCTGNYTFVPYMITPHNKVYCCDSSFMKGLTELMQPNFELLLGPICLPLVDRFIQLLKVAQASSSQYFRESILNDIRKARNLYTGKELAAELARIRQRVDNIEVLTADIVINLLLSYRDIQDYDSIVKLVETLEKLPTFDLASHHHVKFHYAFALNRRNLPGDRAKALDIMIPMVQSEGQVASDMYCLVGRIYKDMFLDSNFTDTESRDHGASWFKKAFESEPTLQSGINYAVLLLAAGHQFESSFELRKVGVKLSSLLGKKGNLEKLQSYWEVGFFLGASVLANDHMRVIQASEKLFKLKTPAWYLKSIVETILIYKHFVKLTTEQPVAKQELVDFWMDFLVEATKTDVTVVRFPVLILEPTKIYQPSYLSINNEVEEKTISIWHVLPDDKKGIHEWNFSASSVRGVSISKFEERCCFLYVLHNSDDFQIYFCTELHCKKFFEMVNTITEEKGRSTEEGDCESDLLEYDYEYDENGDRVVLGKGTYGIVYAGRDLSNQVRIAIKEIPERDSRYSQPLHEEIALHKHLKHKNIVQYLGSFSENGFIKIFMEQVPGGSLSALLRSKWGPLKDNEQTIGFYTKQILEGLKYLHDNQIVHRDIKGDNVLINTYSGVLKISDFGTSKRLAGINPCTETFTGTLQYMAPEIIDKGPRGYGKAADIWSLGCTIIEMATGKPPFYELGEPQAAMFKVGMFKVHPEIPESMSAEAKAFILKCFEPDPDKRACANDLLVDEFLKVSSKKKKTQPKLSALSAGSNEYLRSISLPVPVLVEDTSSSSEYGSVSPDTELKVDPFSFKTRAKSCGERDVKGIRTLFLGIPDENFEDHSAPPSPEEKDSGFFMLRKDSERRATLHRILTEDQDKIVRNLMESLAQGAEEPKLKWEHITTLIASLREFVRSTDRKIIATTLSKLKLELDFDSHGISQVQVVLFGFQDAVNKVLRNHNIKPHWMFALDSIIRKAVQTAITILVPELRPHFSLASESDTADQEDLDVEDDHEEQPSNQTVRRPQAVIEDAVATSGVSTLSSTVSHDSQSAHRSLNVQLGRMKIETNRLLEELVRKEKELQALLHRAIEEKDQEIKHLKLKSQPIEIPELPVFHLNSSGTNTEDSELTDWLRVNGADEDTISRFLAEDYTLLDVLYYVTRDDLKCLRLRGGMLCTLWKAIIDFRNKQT
Sequence of Dual specificity mitogen-activated protein kinase kinase 2 (Homo sapiens) (P36507 whole entry): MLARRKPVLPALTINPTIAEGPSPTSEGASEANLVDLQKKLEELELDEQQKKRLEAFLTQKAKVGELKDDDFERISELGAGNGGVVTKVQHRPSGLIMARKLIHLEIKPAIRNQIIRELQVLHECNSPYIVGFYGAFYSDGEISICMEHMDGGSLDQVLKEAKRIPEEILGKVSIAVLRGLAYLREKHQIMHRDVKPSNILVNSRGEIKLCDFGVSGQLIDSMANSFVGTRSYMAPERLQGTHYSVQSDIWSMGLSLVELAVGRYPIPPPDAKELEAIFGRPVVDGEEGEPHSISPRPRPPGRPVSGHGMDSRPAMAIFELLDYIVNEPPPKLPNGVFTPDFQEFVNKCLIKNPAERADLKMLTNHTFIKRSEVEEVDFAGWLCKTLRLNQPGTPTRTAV
Sequence of Receptor tyrosine-protein kinase erbB-2 (Homo sapiens) (P04626 whole entry): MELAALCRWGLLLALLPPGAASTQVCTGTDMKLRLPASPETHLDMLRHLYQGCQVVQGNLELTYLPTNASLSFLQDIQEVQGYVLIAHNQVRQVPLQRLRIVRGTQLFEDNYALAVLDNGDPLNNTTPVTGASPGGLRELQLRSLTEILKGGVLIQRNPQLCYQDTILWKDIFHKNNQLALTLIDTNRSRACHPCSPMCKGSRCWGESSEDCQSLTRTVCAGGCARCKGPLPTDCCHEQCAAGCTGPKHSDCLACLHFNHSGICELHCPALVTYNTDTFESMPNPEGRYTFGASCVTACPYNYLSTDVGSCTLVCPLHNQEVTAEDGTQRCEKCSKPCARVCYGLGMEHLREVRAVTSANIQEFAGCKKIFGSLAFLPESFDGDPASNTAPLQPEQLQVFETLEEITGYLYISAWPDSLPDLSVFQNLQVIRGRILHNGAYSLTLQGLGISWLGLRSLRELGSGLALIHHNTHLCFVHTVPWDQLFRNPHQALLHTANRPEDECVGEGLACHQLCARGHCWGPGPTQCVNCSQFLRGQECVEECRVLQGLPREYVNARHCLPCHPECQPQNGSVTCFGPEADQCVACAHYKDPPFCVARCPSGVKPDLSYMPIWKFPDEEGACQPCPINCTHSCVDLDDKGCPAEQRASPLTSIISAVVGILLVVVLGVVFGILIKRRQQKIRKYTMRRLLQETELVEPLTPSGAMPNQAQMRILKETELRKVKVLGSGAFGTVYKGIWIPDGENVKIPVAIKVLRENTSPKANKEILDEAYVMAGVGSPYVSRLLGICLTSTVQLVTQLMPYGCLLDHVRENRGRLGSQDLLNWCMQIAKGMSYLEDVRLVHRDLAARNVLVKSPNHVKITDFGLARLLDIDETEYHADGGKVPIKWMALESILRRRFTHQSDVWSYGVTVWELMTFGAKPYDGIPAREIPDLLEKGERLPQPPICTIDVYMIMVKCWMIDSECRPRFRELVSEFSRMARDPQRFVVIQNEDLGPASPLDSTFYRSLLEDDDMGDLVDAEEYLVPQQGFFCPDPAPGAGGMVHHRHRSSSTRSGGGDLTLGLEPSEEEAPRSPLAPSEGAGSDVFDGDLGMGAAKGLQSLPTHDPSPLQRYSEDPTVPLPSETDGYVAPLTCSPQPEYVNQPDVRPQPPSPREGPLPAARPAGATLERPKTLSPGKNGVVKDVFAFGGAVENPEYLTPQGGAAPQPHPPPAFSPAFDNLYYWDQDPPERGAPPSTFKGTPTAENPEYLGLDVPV
Sequence of Serine/threonine-protein kinase Sgk2 (Homo sapiens) (Q9HBY8 whole entry): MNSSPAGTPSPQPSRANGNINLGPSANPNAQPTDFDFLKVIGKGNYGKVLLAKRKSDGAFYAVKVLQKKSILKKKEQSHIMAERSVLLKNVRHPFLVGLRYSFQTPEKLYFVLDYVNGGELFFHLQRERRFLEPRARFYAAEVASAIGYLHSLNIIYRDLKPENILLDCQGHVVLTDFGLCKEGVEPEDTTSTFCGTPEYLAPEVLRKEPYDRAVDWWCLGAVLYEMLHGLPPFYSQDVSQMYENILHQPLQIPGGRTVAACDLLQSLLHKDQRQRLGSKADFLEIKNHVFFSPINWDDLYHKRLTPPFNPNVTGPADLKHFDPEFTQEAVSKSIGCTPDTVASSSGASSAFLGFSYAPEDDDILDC
Sequence of Serine/threonine-protein kinase SIK1 (Homo sapiens) (P57059 whole entry): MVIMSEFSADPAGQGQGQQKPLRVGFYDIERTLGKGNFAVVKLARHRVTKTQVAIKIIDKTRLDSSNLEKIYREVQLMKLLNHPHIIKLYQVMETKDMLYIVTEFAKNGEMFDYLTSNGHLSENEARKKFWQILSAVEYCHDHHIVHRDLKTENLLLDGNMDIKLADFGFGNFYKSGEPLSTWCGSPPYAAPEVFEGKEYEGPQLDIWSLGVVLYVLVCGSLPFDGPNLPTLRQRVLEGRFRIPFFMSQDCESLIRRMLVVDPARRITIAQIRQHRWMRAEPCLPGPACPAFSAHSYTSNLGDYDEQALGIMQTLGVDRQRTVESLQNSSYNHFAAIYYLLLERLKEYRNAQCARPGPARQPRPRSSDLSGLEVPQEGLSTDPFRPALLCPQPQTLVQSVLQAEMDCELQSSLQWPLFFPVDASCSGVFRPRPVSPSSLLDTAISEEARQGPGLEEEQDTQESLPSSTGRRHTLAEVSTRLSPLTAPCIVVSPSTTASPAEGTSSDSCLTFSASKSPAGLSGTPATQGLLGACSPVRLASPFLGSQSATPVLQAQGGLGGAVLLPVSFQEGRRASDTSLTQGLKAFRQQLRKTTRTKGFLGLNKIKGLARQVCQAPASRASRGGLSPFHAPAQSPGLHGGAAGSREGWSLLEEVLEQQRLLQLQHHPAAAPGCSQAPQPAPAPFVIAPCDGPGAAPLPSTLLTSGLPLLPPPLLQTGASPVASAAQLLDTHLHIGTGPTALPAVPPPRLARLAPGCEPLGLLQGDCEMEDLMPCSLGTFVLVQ
Sequence of Serine/threonine-protein kinase PAK 2 (Homo sapiens) (Q13177 whole entry): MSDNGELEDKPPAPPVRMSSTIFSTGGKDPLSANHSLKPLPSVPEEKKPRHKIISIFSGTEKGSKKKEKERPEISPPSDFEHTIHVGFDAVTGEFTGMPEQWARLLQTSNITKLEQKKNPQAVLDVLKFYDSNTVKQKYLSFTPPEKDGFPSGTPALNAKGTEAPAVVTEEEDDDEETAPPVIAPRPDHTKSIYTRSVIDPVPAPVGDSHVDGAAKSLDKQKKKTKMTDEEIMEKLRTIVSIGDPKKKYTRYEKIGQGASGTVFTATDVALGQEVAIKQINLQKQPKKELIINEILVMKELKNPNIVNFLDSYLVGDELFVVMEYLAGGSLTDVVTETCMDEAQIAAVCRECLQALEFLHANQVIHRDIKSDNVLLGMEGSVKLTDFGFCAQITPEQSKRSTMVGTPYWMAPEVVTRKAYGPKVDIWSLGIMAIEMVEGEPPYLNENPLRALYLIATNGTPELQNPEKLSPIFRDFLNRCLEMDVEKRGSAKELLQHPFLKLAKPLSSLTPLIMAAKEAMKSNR

For `CN1C(=O)c2sccc2N(C)c2nc(Nc3ccc(S(N)(=O)=O)cc3)ncc21`, the Activity [1] was 96%, the Activity [2] was 90% and the Activity [3] was 100%. For the same molecule, the Activity [4] was 67%, the Activity [5] was 99% and the Activity [6] was 49%. It also gave an Activity [7] of 100%, an Activity [8] of 100% and an Activity [9] of 48%. For the same molecule, the Activity [10] was 91%, the Activity [11] was 99% and the Activity [12] was 95%. The Activity [13] was 70%, the Vd [14] was 7.1 L/kg and the inhibition (HepG2) was “Active”. The Activity [15] was 91%, the Activity (Mus musculus [16]) was “Active” and the Activity [17] was 100%. The Activity [18] was 100%, the Activity [19] was 88% and the Activity [20] was 96%. It also gave an Activity [21] of 84%, an Activity [22] of 84% and an Activity [23] of 96%. It also gave an Activity [24] of 100%, an Activity [25] of 73% and an IC50 [26] of 355 nM. For the same molecule, the Activity [27] was 100% and the Activity (Mus musculus [28]) was “Active”.
